Test results from ChEMBL document CHEMBL1142233, “Treatment of diabetes and atherosclerosis by inhibiting fatty-acid-binding protein aP2” (2007).
Active and inactive are the calls of the source. The rule behind the calls is not given here.

What was measured:
Mus musculus [1] = test: Inhibition of aP2 in 5-week old apoE -/- C57BL/6J mouse fed on western diet and 15 mg/kg/day, po drug simultaneously in early intervention study assessed as reduction of atherosclerotic lesion in en face aorta relative to control; format: functional; parameters: scale not given: the % may be the effect or the level left
Method in brief: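 Male Apoe⁻/⁻ C57BL/6J mice were fed a western diet (21% fat, 0.21% cholesterol) from 4–5 weeks of age. They were gavaged for 6 weeks with 15 mg kg⁻¹ d⁻¹ in vehicle (10% 1-methyl-2-pyrrolidone, 5% cremophor EL with ethanol, in water), starting at 5 weeks (early) or 12 weeks (late). Perfusion-fixed, pinned-out aortas were stained with Sudan IV and lesion area was quantified.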

Mus musculus [2] = test: Reduction of total liver triglyceride level in ob/ob mouse at 40 mg/kg/day, po; format: functional, organism-based
Method in brief: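 Male ob/ob mice were gavaged with 40 mg kg⁻¹ d⁻¹ or vehicle for 6 weeks from 8 weeks of age, n = 6 per group. Total liver lipids were extracted by the Bligh–Dyer method and triglyceride content was determined.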

Mus musculus [3] = test: Effect on cholesterol level in ob/ob mouse at 40 mg/kg/day, po after 6 weeks relative to control; format: functional
Method in brief: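 Male ob/ob mice given oral gavage daily for 6 weeks from 8 weeks old, n = 6 per group. Blood taken after 6 h fast before and after treatment; fed glucose taken at week 2. Glucose by meter on 3 μl whole blood, insulin by ultrasensitive ELISA, cholesterol, FFA and glycerol by colorimetric microplate assays.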

Mus musculus [4] = test: Increase in adiponectin level in ob/ob mouse plasma at 40 mg/kg/day, po after 6 weeks relative to control; format: functional, organism-based
Method in brief: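 Plasma from male ob/ob mice after 6 weeks of daily oral gavage (started at 8 weeks), 6 h fasted, n = 6 per group. Adiponectin measured by ELISA.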

Mus musculus [5] = test: Effect on free fatty acid level in 5-week old apoE-/- C57BL/6J mouse fed on western diet and administered with 15 mg/kg/day, po drug at 12 week in 12-18 week late intervention study; format: functional
Method in brief: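 Male Apoe−/− mice on western diet (21% fat, 0.21% cholesterol) from 4–5 weeks of age. Oral gavage for 6 weeks from age 5 or 12 weeks; vehicle 10% 1-methyl-2-pyrrolidone, 5% cremophor EL with ethanol in water. Blood taken after 6 h fast before and after treatment. Glucose by meter; insulin by ELISA; lipids and glycerol colorimetric.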

THP-1 = test: Reduction of cholesterol ester accumulation in human THP1 cells at 25 uM after 4 days relative to control; format: functional; parameters: scale not given: the % may be the effect or the level left
Method in brief: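 THP-1 monocytes were made into macrophages with 100 nM PMA for 24 h, then loaded for 24 h with 50 μg ml⁻¹ acLDL in 5% LPDS. They were then held 4 days in 10% FBS with 25 μM inhibitor or DMSO. After hexane/isopropanol extraction, cholesterol ester was taken as total minus free cholesterol, per cellular protein.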

For `CCc1c(-c2ccccc2)c(-c2ccccc2)nn1-c1ccccc1-c1cccc(OCC(=O)O)c1`, the Activity (Mus musculus [1]) was 52.6%, the Activity (Mus musculus [2]) was “Active” and the Activity (Mus musculus [3]) was 285.3 mg/dL. The Activity (Mus musculus [4]) was “Active”, the Activity (Mus musculus [5]) was 2.55 mM and the Activity (THP-1) was 44%.
